How the values were obtained:
[1] = molecular target: T1, Histone deacetylase 4 (Homo sapiens, UniProt P56524); experiment: Inhibition of recombinant human N-terminal His6-SUMO-tagged C-terminal SII-tagged HDAC4 expressed in Escherichia coli (BL21) DE3 pLysS cells assessed as residual activity at 50 uM using BocLys(trifluoroacetyl)-AMC as substrate incubated for 30 mins by fluorescence assay relative to control
How it was run: (§1)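 Catalytic-domain HDAC4 (His6-SUMO/SII-tagged) and full-length codon-optimized human HDAC8 were expressed in E. coli BL21 DE3 pLysS from pET14b. Both were assayed in a two-step fluorogenic format with Boc-Lys(trifluoroacetyl)-AMC, followed by trypsin development. Compounds were screened first at 50 µM for residual activity.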

[2] = molecular target: T2, Histone deacetylase 8 (Homo sapiens) (UniProt Q9BY41); experiment: Inhibition of recombinant human N-terminal His6-SUMO-tagged C-terminal SII-tagged HDAC8 expressed in Escherichia coli (BL21) DE3 pLysS cells assessed as residual activity at 50 uM using BocLys(trifluoroacetyl)-AMC as substrate incubated for 30 mins by fluorescence assay relative to control; how it was run: as §1
T2 sequence (whole entry): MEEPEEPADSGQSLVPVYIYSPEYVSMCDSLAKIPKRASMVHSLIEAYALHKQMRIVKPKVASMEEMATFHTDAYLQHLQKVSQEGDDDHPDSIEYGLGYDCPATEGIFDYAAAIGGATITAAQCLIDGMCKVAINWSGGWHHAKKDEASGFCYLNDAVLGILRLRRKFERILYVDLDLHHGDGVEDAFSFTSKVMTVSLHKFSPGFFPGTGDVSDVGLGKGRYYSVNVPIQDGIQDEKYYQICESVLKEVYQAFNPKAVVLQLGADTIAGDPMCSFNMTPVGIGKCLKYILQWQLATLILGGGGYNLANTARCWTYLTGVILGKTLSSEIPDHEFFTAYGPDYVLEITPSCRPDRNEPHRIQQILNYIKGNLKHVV

[3] = molecular target: T1, Histone deacetylase 4; experiment: Inhibition of recombinant human N-terminal His6-SUMO-tagged C-terminal SII-tagged HDAC4 expressed in Escherichia coli (BL21) DE3 pLysS cells using BocLys(trifluoroacetyl)-AMC as substrate incubated for 30 mins by fluorescence assay; how it was run: as §1
[4] = molecular target: T3, Histone deacetylase 8 (Homo sapiens, UniProt Q9BY41); experiment: Inhibition of recombinant human N-terminal His6-SUMO-tagged C-terminal SII-tagged HDAC8 expressed in Escherichia coli (BL21) DE3 pLysS cells using BocLys(trifluoroacetyl)-AMC as substrate incubated for 30 mins by fluorescence assay; how it was run: as §1
T3 sequence (Q9BY41 whole entry): T2 sequence (whole entry)

[5] = molecular target: Vascular endothelial growth factor receptor 2 (Homo sapiens, UniProt P35968); experiment: Inhibition of human VEGFR2 in HUVEC cells assessed as reduction in VEGFR2 phosphorylation at 10 uM incubated for 30 mins by anti-phospho VEGF Tyr 1175 antibody based assay relative to control; type: cell-based
Vascular endothelial growth factor receptor 2, sequence (P35968 whole entry): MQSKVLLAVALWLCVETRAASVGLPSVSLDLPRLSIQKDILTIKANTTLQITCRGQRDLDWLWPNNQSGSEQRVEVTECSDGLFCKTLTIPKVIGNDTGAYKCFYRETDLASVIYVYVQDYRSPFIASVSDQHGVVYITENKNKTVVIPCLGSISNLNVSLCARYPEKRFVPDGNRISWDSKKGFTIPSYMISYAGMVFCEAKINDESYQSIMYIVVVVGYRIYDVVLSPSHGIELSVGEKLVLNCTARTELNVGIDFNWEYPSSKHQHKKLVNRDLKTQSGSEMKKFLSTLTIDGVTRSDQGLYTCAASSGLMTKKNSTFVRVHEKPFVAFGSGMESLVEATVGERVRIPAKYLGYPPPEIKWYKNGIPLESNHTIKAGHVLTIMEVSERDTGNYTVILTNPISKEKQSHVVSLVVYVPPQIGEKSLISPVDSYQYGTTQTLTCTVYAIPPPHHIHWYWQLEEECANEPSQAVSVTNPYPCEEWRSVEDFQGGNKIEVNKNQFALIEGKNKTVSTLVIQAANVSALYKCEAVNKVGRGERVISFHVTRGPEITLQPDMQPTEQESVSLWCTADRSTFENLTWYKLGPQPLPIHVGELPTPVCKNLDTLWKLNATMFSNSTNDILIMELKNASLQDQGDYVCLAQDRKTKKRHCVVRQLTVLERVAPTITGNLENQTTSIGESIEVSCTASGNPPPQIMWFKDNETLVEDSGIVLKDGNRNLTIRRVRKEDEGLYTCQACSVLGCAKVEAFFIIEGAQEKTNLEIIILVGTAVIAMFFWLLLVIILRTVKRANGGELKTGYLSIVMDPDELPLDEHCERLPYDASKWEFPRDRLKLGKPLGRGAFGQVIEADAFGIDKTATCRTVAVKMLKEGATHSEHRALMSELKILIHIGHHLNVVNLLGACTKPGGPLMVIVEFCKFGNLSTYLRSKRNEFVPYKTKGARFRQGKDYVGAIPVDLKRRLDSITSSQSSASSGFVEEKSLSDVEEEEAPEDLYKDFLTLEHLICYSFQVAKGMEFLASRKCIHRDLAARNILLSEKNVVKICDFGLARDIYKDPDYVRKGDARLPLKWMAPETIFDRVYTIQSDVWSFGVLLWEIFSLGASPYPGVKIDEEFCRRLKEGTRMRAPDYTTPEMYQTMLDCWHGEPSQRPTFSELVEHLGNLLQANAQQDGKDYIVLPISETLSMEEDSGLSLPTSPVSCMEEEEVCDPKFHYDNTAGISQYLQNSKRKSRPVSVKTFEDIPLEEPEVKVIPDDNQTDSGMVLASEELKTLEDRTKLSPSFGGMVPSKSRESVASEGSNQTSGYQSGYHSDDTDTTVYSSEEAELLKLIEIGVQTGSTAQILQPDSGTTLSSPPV
How it was run: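 HUVECs were seeded at 4000–5000 per well in DMEM with 10% FCS for 12 h, then held 24 h in serum. Compound (10 µM) was added with serum for 30 min at 37 °C. Cells were fixed in 4% formaldehyde and probed with anti-phospho-VEGFR Tyr1175 (1:1000), then an HRP secondary (1:5000). TMB signal was stopped with 2N H2SO4 and read at 450 nm. Percent inhibition is normalized to control.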

[6] = Cytotoxicity against HUVEC cells assessed as reduction in cell viability after 96 hrs by MTT assay; details: human
[7] = system: K562; experiment: Antiproliferative activity against human K562 cells assessed as reduction in cell viability after 48 hrs by MTT assay; type: functional, cell-based; details: K562, 48 h
How it was run: (§2)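 MCF-7, K562, A549 and HT-29 lines were seeded in 96-well plates and kept overnight at 37 °C, 5% CO2, 95% humidity. They were then exposed to six concentrations (100 to 2.5) for 48 h. After PBS washes, MTT was added for 4 h at 37 °C and formazan was dissolved in DMSO. Absorbance was read at 570 nm. Survival is mean OD of treated wells over the negative control, and IC50 was derived from that.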

[8] = system: HT-29; experiment: Antiproliferative activity against human HT-29 cells assessed as reduction in cell viability after 48 hrs by MTT assay; type: functional, cell-based; details: HT-29, 48 h; how it was run: as §2

T1 sequence (P56524 whole entry): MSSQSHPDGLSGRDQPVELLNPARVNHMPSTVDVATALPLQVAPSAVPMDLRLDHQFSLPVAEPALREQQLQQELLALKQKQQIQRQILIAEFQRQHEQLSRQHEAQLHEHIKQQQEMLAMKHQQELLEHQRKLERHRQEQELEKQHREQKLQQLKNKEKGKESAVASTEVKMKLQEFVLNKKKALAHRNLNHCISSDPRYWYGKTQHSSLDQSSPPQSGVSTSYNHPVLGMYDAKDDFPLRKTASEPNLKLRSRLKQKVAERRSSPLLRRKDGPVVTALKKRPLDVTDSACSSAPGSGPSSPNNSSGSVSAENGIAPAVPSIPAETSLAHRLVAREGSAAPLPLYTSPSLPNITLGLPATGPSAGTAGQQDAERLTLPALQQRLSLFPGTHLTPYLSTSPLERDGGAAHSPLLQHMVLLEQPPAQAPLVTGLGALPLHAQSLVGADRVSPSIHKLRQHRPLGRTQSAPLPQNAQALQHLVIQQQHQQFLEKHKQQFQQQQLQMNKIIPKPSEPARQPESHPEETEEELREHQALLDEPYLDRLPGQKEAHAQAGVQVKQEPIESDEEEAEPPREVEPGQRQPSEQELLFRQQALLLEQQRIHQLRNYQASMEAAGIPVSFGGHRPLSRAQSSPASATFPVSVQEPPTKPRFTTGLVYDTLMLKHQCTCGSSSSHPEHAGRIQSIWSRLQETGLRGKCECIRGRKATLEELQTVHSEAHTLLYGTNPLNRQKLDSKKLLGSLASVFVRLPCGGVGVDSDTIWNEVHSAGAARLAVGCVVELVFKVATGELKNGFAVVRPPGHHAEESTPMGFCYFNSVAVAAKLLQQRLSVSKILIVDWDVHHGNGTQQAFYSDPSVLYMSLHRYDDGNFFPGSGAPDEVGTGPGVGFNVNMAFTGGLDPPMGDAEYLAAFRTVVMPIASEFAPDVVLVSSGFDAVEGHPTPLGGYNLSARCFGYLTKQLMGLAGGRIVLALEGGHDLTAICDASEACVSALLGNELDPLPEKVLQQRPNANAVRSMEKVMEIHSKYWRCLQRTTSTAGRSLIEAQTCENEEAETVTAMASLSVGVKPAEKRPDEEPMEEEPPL

| Compound | Activity [1] | Activity [2] | IC50 [3] | IC50 [4] | inhibition [5] | IC50 at 96 h [6] | IC50 [7] | IC50 [8] |
| --- | --- | --- | --- | --- | --- | --- | --- | --- |
| O=C1NC(=O)/C(=C\c2ccc(OCC(=O)N3N=C(c4ccc(F)cc4F)CC3c3ccco3)cc2)S1 (centres undefined) | 22% | 100% | 15000 nM | > 50000 nM |  |  |  |  |
| O=C1NC(=O)/C(=C\c2ccc(OCC(=O)N3N=C(c4ccccc4)CC3c3ccc(F)cc3)cc2)S1 (centres undefined) | 2.5% | 26% | 1700 nM | 26000 nM |  |  |  |  |
| O=C1NC(=O)/C(=C\c2ccc(OCC(=O)N3N=C(c4ccc(F)cc4)CC3c3ccc(C(F)(F)F)cc3)cc2)S1 (centres undefined) | 9.2% | 81% | 1300 nM | > 50000 nM | 48.7% | 6000 nM |  |  |
| O=C1NC(=O)/C(=C\c2ccc(OCC(=O)N3N=C(c4ccccc4)CC3c3ccc(C(F)(F)F)cc3)cc2)S1 (centres undefined) | 12% | 8.2% | 1000 nM | 16000 nM |  | > 10000 nM |  |  |
| O=C1NC(=O)/C(=C\c2ccc(OCC(=O)N3N=C(c4ccccc4)CC3c3ccccc3)cc2)S1 (centres undefined) | 11% | 39% | 1600 nM | 20000 nM |  |  |  |  |
| O=C1NC(=O)/C(=C\c2ccc(OCC(=O)N3N=C(c4ccccc4)CC3c3ccccc3Cl)cc2)S1 (centres undefined) | 14% | 27% | 1200 nM | 29000 nM | 49% | 2000 nM |  |  |
| CC(=O)O[C@H]1C(=O)[C@@]2(C)[C@H]([C@H](OC(=O)c3ccccc3)[C@]3(O)C[C@H](OC(=O)[C@H](O)[C@@H](NC(=O)c4ccccc4)c4ccccc4)C(C)=C1C3(C)C)[C@]1(OC(C)=O)CO[C@@H]1C[C@@H]2O [PACLITAXEL] |  |  |  |  |  |  | 290 nM | 280 nM |
| Cc1ccc(C2CC(c3ccccc3)=NN2C(=O)COc2ccc(/C=C3/SC(=O)NC3=O)cc2)cc1 (centres undefined) | 4.6% | 36% | 1200 nM | 31000 nM |  |  |  |  |
| O=C1NC(=O)/C(=C\c2ccc(OCC(=O)N3N=C(c4ccc(F)cc4F)CC3c3ccc(F)cc3)cc2)S1 (centres undefined) | 10% | 69% | 1500 nM | > 50000 nM |  |  |  |  |
| Cc1ccc(C2CC(c3ccc(F)cc3)=NN2C(=O)COc2ccc(/C=C3/SC(=O)NC3=O)cc2)cc1 (centres undefined) | 10% | 81% | 1800 nM | > 50000 nM |  |  |  |  |
| O=C1NC(=O)/C(=C\c2ccc(OCC(=O)N3N=C(c4ccc(F)cc4)CC3c3ccccc3Cl)cc2)S1 (centres undefined) | 3.3% | 28% | 1100 nM | > 50000 nM |  |  |  |  |
| O=C1NC(=O)/C(=C\c2ccc(OCC(=O)N3N=C(c4ccc(F)cc4)CC3c3ccc(F)cc3)cc2)S1 (centres undefined) | 3.3% | 61% | 1400 nM | > 50000 nM |  | > 10000 nM |  |  |
| Cc1ccc(C2CC(c3ccc(F)cc3F)=NN2C(=O)COc2ccc(/C=C3/SC(=O)NC3=O)cc2)cc1 (centres undefined) | 9.4% | 69% | 1500 nM | > 50000 nM |  | > 10000 nM |  |  |
| O=C1NC(=O)/C(=C\c2ccc(OCC(=O)N3N=C(c4ccccc4)CC3c3ccc(F)cc3F)cc2)S1 (centres undefined) | 17% | 33% | 2200 nM | 34000 nM |  |  |  |  |
| O=C1NC(=O)/C(=C\c2ccc(OCC(=O)N3N=C(c4ccc(F)cc4)CC3c3ccc(F)cc3F)cc2)S1 (centres undefined) | 10% | 63% | 1600 nM | > 50000 nM |  |  |  |  |
| O=C1NC(=O)/C(=C\c2ccc(OCC(=O)N3N=C(c4ccccc4)CC3c3ccc(Br)cc3)cc2)S1 (centres undefined) | 7% | 21% | 1200 nM | 35000 nM |  |  |  |  |
| O=C1NC(=O)/C(=C\c2ccc(OCC(=O)N3N=C(c4ccc(F)cc4)CC3c3ccccc3)cc2)S1 (centres undefined) | 10% | 58% | 4200 nM | > 50000 nM |  | > 10000 nM |  |  |
